Bioassay records deposited in PubChem by Broad Institute.
CaV13 FRET inh – Disruptors of the CACNA1D IQ motif to Ca2+-dependent inactivation inhibitor domain association, primary screening, Förster resonance energy transfer in intact living … | HEK cells, CFP/YFP FRET ICDI-IQ, plate reader, 10 min; percent FRET-ratio fall versus neutral wells | inhibition, % at 12.3 µM | 340,000 tested, 0.098% active | AID 743397;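 active = mean replicate inhibition of at least 30% and at least 1% of replicates passing that level; inconclusive = only one of the two criteria is met; inactive = neither criterion is met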
S100A4 MyoIIA – inhibitors of human S100A4 binding to myosin IIA peptide; 360,000 tested, 0.14% active; AID 652163; S100A4/TAMRA-MyoIIA peptide fluorescence polarization; inhibition, % at 10.7 µM; P26447;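 active = mean inhibition of at least 70% across replicates, with every replicate also reaching that level; inconclusive = mean inhibition reaches 70% but some replicates fall short; inactive = mean inhibition below 70%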
Target sequence (P26447 whole entry, looked up): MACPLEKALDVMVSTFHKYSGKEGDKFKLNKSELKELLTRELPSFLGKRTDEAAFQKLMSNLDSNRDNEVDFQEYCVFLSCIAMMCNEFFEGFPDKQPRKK
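assay system = human S100A4 monomer with TAMRA-labelled myosin IIA peptide | also added = labelled myosin peptide probe, 5 nM | incubation = 5 min between mix addition and reading | control set = DMSO and TFP controls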
DENV2 CPE rescue – DENV2-induced cell death inhibition; CPE inhibition, % at 9.99 µM; 350,000 tested, 1.7% active; DENV2-infected cells, cytopathic effect rescue, plate reader; in the data active = CPE inhibition above about 20%, passing the limit was not always enough; inconclusive = no clear call, values can overlap the other calls; tested in BHK-21 cells
MLL AF4-AF9 inh – inhibitors of human MLL-AF4/AF9 interaction; P42568; AlphaScreen, biotin-AF4 peptide binding to FLAG-AF9; inhibition, % at 10 µM; 350,000 tested, 0.47% active;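 active = every replicate reaching a set inhibition limit, whatever the replicate mean, cut at about 25% in these data; inconclusive = mean inhibition reaches that limit but some replicates miss it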
SIRT5 inh – inhibitors of human sirtuin-5 desuccinylase | AID 652115 | 330,000 tested, 1.1% active | Purified SirT5, succinyl-peptide AMC, trypsin-coupled fluorescence | inhibition, % at 15 µM; in the data active = inhibition above about 15%; inconclusive = no clear call, values can overlap the other calls
Target sequence (Q9NXA8 whole entry, looked up): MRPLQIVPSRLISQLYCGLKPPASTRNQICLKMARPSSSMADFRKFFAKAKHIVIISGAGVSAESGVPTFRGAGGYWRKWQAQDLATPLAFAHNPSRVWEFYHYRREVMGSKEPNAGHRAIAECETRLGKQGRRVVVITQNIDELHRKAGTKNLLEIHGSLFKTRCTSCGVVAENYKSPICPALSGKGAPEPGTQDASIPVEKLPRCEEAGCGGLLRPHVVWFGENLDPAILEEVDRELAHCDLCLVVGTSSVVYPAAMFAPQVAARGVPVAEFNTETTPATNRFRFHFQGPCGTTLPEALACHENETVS
Numbers stand for hits; n = inactive; u = inconclusive; x = not tested or not shown; + = active, no number; ! = a repeat was not active. Only some compounds are listed: those with a hit (about 2.7% of all), similar ones and a draw of the others.

SMILES | CaV13 FRET inh | S100A4 MyoIIA | DENV2 CPE rescue | MLL AF4-AF9 inh | SIRT5 inh
COc1ccc(-c2ccc3c(c2)[C@@H]2[C@@H](CCN2C(=O)C2CCOCC2)[C@@H](CO)N3C)cc1 | x | x | 115 | x | x
O=C(C[C@H]1C[C@@H]2c3cc(NC(=O)C4CCC4)ccc3O[C@@H]2[C@@H](CO)O1)NCc1ccccn1 | x | n | n | n | n
C[C@@H]1CN([C@@H](C)CO)C(=O)c2cc(NS(=O)(=O)c3cn(C)cn3)ccc2O[C@@H](C)CCCCO[C@H]1CN(C)C(=O)Cc1ccccc1 | x | n | n | n | 17
C/C=C/c1ccc([C@H]2[C@@H](CO)N(CC3CCCC3)C23CN(S(=O)(=O)CC)C3)cc1 | x | n | 23 | n | n
COCC(=O)N(C)C[C@H]1Oc2ncc(-c3ccccc3F)cc2C(=O)N([C@@H](C)CO)C[C@H]1C | x | n | x | n | n
O=S(=O)(O)c1cc(Cl)cc(N=Nc2ccc(O)cc2O)c1O | n | n | n | n | 39
CN(C)CC/C=C1\c2cc(Cl)ccc2Sc2cc(F)c(F)cc21 | n | n | n | 30.8 | n
COc1ccccc1/C=C/C(=O)NCC(=O)N/N=C/c1ccccc1 | n | n | n | n | n
N#C[C@H]1N[C@H](CO)[C@@H]1c1ccc(/C=C/c2ccccc2)cc1 | x | n | n | n | n
CO[C@@H]1CN(C)C(=O)c2cc(NC(=O)c3ccccc3F)ccc2OC[C@H](C)N(CC2CC2)C[C@H]1C | x | n | n | n | n
C[C@H](CO)N1C[C@H](C)[C@H](CN(C)C(=O)Nc2ccc(F)cc2)Oc2ncc(C3=CCCCC3)cc2C1=O | x | n | 33 | n | n
CN(C)CCCNC(=O)C[C@H]1CC[C@H]2[C@@H](COC[C@H](O)CN2S(=O)(=O)c2ccc(F)cc2)O1 | x | n | n | n | 22
O=C(COc1cccnc1[N+](=O)[O-])Nc1ccccc1Sc1ccccc1 | n | n | 32.5 | n | x
CCC(=O)N[C@H]1C=C[C@@H](CC(=O)OC)O[C@H]1CO | x | n | u | n | n
COc1ccc(C2C3=C(CC(C)(C)CC3=O)N(C)C3=C2C(=O)CC(C)(C)C3)cc1 | + | n | n | n | n
Cc1ccnc(NC(=O)c2ccc(Cl)c(S(=O)(=O)N3CCCC3)c2)c1 | n | n | 61 | n | n
C[C@H]1CN([C@@H](C)CO)C(=O)Cc2cc(NC(=O)c3ccncc3)ccc2O[C@H]1CN(C)S(=O)(=O)c1ccccc1 | x | n | n | n | n
O=S(=O)(c1ccccc1)N1[C@@H]2CNC[C@H]1C2c1ccc(-c2ccc(F)cc2)cc1 (some centres not stated) | x | x | n | x | x
CCC(=O)N1CC2(CCN(Cc3ccc(Cl)cc3)CC2)c2c([nH]c3cc(OC)ccc23)[C@H]1CO | x | x | n | 32 | x
COc1ccc(S(=O)(=O)Nc2ccc3c(c2)CC(=O)N([C@H](C)CO)C[C@@H](C)[C@H](CN(C)C(=O)NC(C)C)O3)cc1 | x | n | n | n | n
Cc1c(C(=O)OC/C(O)=C(\C#N)c2nc3ccccc3[nH]2)oc2ccccc12 | n | n | n | n | n
Cc1noc(C)c1NC(=O)N(C)C[C@H]1OCCCC[C@H](C)Oc2ccc(NC(=O)Nc3ccc(F)cc3)cc2C(=O)N([C@@H](C)CO)C[C@@H]1C | x | n | n | n | n
Cc1noc(C)c1NC(=O)Nc1ccc2c(c1)CC(=O)N([C@H](C)CO)C[C@@H](C)[C@@H](CN(C)Cc1ccc(-c3ccccc3)cc1)O2 | x | n | u | n | 16
C[C@@H]1CCCCO[C@@H](CN(C)C(=O)Nc2ccc(F)cc2)[C@H](C)CN([C@@H](C)CO)C(=O)c2cc(NC(=O)CCCN(C)C)ccc2O1 | x | n | n | n | n
Cc1noc(C)c1NC(=O)N(C)C[C@@H]1OCCCC[C@H](C)Oc2ccc(NC(=O)Nc3ccc(C(F)(F)F)cc3)cc2C(=O)N([C@@H](C)CO)C[C@H]1C | x | n | n | n | n
SMILES | CaV13 FRET inh | S100A4 MyoIIA | DENV2 CPE rescue | MLL AF4-AF9 inh | SIRT5 inh
O=S(=O)(c1cccc(F)c1)N1CC[C@@H]2[C@@H](CO)Nc3ccc(C#Cc4cccc(F)c4)cc3[C@@H]21 | x | x | 23 | x | x
CC(=O)N1[C@H](CO)[C@H](c2ccc(-c3cccnc3)cc2)[C@H]1CNC(=O)C1CC1 | x | n | 47 | n | n
COc1ccccc1C(=O)Nc1nc2ccccc2s1 | n | n | n | u | n
N=c1oc2cc(O)ccc2cc1C(=O)Nc1nc2ccccc2s1 | 81 | n | u | n | n
CCC(=O)N1[C@H](C(=O)N2CCCCC2)[C@@H](CO)[C@@H]2Cn3c(ccc(-c4ccccc4)c3=O)[C@@H]21 | x | n | n | n | n
O=C(c1ccccc1)N1[C@H](CO)[C@@H](c2ccccc2)C12CN(Cc1nccs1)C2 | x | n | 26.6 | n | n
COCC(=O)Nc1ccc2c(c1)[C@@H]1C[C@@H](CC(=O)NCCN3CCCCC3)O[C@@H](CO)[C@@H]1O2 | x | n | n | n | n
CCCC(=O)Nc1ccc2c(c1)C(=O)N(C)[C@@H]1CC[C@H](CC(=O)NCc3cccc(F)c3)O[C@@H]1CO2 | x | x | x | n | x
O=C(NCc1ccncc1)c1ccc(Cl)c(S(=O)(=O)N2CCCCC2)c1 | n | n | n | n | 18
CN(C)CCCN1c2ccccc2Sc2ccc3ccccc3c21 | n | n | 43 | 30 | n
C[C@@H]1CCCCO[C@@H](CN(C)S(=O)(=O)c2ccc(Cl)cc2)[C@@H](C)CN([C@H](C)CO)C(=O)c2cc(NC(=O)Nc3cccc4ccccc34)ccc2O1 | x | n | n | n | n
C[C@H]1CN([C@@H](C)CO)C(=O)c2cccc(NS(=O)(=O)c3cccs3)c2O[C@H]1CN(C)S(=O)(=O)c1cn(C)cn1 | x | n | n | n | n
C[C@@H]1CN([C@H](C)CO)C(=O)c2cc(NC(=O)NC3CCCCC3)ccc2O[C@@H](C)CCCCO[C@@H]1CN(C)Cc1ccc(Cl)c(Cl)c1 | x | n | n | n | 24
N#C[C@@H]1[C@H](c2ccc(C#CC3CCCCC3)cc2)[C@H](CO)N1C(=O)Cc1ccccn1 | x | n | x | n | n
CCNC(=O)[C@@H]1[C@@H](CO)[C@@H]2Cn3c(ccc(-c4ccccc4)c3=O)[C@@H]2N1CC | x | 77.9 | n | n | n
CCCCNC(=O)c1ccc(NS(=O)(=O)c2ccc3[nH]c(=O)[nH]c3c2)cc1 | x | n | 23 | n | n
